Results gathered from unrelated publications.
Each line is one published result; the experiments were not run side by side.
BCHE: Cholinesterase (BCHE, Equus caballus, UniProt P81908)
Sterol carrier protein 2: Sterol carrier protein 2 (Aedes aegypti, UniProt Q86PR3)
DRD1: D(1A) dopamine receptor (DRD1, Homo sapiens, UniProt P21728)

| SMILES | target | read-out | action | method | setting | endpoint | value |
| --- | --- | --- | --- | --- | --- | --- | --- |
| O=c1c(O)c(-c2ccc(O[C@@H]3O[C@H](CO)[C@@H](O)[C@H](O)[C@H]3O)c(O)c2)oc2cc(O)cc(O)c12 | BCHE | enzyme activity | inhibitor |  |  | Ki | 0.0281 µM |
| COc1cc(/C=C2\CCC/C(=C\c3cc(OC)c(OC)c(OC)c3)C2=O)cc(OC)c1OC | Sterol carrier protein 2 | ligand displacement |  | fluorescence |  | EC50 | 12.1 µM |
| C[C@H]1c2c[nH]c3cccc(c23)S[C@H]1C(=O)O | trpS (Geobacillus stearothermophilus, UniProt P00953) | binding |  | ITC |  | Kd | 3.1 µM |
| CNC[C@H](O)c1cccc(O)c1 | DRD1 | cAMP | agonist | TR-FRET |  | EC50 | 2.8 µM |
| CNc1nc(C#Cc2ccc(Cl)s2)nc2c1ncn2[C@@H]1O[C@H](C(=O)OC)[C@@H](O)[C@H]1O | Sodium-dependent serotonin transporter (SLC6A4, Homo sapiens, UniProt P31645) | ligand displacement |  | radioligand | cell membranes | Ki | > 10 µM |
| O=S(=O)(O)c1ccc(-c2c3nc(c(-c4ccc(S(=O)(=O)O)cc4)c4ccc([nH]4)c(-c4ccc(S(=O)(=O)O)cc4)c4nc(c(-c5ccc(S(=O)(=O)O)cc5)c5ccc2[nH]5)C=C4)C=C3)cc1 | Galectin-7 (LGALS7, Homo sapiens, UniProt P47929) | binding |  |  |  | Kd | 9.5 µM |
| CC=C1[C@H]2C=C(C)C[C@]1(N(C)C)c1ccc(OC)nc1C2 | BCHE | enzyme activity | inhibitor | Ellman |  | IC50 | 1350 µM |
| CN(C)C(=O)COC(=O)c1cc(-c2ccc([C@H]3C[C@H]4C[C@@H]3CN4)cc2)c2ccc(-c3ccc(C(F)(F)F)cc3)cc2c1 | DRD1 | cell-free assay |  | radioligand |  | Ki | 1.4 to 2.2 µM |
| CC(CCc1ccc(O)cc1)NCCc1ccc(O)c(O)c1 (stereo not drawn) | DRD1 | cAMP | agonist | TR-FRET |  | EC50 | 13 µM |
| CC=C1[C@H]2C=C(C)C[C@]1(N(C)C)c1ccc(=O)[nH]c1C2 | BCHE | enzyme activity | inhibitor | Ellman |  | IC50 | 224 µM |
| O=c1c(O)c(-c2ccc(O)c(O)c2)oc2cc(O)cc(O)c12 | Sterol carrier protein 2 | ligand displacement |  |  |  | EC50 | 18.4 µM |
| N[C@H]1C[C@@H](CO)[C@H](c2ccc(-c3cc(C(=O)O)cc4cc(-c5ccc(C(F)(F)F)cc5)ccc34)cc2)C1 | DRD1 | cell-free assay |  | radioligand |  | Ki | 1.4 to 2.2 µM |
